Experimental data taken from ChEMBL document CHEMBL4706728, “Discovery of a Highly Selective and Potent TRPC3 Inhibitor with High Metabolic Stability and Low Toxicity” (ACS Med Chem Lett, 2021).
Blank lines part the entries; values can stand above or below the compound they belong to. Active and inactive are the calls of the source. The calls are words filed in the database; no cut-off is given here.

Assays:
[1] = biological target: T1, Short transient receptor potential channel 3 (Homo sapiens) (UniProt Q13507); experiment: Inhibition of human TRPC3 expressed in HEK293 cells assessed as inhibition of GSK170-induced current at 10 uM in absence of extracellular calcium by whole cell patch-clamp method relative to control; assay type: cell-based
T1 sequence (whole entry): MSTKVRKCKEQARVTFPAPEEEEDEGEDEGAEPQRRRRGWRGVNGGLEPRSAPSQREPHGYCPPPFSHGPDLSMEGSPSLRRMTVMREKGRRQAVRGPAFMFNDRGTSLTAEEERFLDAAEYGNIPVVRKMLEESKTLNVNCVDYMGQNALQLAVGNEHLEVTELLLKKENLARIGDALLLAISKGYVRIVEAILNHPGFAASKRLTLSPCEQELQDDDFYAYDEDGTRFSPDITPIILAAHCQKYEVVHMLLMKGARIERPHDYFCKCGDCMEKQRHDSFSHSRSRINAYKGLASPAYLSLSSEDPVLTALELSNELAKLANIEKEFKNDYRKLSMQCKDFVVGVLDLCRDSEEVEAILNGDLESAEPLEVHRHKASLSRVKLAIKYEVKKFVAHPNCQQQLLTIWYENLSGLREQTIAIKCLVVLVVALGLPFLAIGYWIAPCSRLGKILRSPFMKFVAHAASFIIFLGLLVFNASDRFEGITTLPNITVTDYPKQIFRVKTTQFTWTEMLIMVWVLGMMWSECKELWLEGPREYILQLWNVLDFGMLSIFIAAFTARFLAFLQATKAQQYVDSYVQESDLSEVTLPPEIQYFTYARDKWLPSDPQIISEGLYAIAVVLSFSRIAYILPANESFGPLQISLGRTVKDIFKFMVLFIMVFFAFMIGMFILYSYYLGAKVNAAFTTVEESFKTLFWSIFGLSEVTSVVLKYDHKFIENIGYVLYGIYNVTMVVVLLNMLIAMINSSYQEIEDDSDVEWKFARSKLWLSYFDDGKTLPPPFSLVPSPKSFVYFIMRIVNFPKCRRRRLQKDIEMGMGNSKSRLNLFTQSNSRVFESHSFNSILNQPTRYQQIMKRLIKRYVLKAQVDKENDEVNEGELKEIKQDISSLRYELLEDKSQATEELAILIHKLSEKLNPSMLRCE
In short: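 Human TRPC3 transiently expressed in HEK293 cells; whole-cell patch clamp with Ca2+-free solutions. Channel activated by GSK1702934A, then test compound at 10 μM perfused with the agonist. Inhibition expressed as percentage of the agonist-evoked current; mean ± SD, n cells per compound.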

[2] = Toxicity in NSG/ICR mouse assessed as mortality at 200 mg/kg, ip administered once daily for 5 days measured within 48 hrs; assay type: organism-based; details: in vivo, dose 200 mg/kg/day
In short: (§1)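 Mice (n = 5 per group) dosed at 200 mg/kg by intraperitoneal injection once daily for 5 consecutive days. Survival monitored. Body weight expressed as mean percent change ± SD relative to weight at the start of treatment (day 0), with 15% weight loss as the reference line.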

[3] = biological target: T2, Short transient receptor potential channel 3 (Homo sapiens, UniProt Q13507); experiment: Inhibition of human TRPC3 expressed in HEK293 cells assessed as inhibition of GSK170-induced current in presence of 2 mM extracellular calcium by whole cell patch-clamp method; assay type: cell-based
T2 sequence (Q13507 whole entry): T1 sequence (whole entry)
In short: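 hTRPC3 in HEK293 cells, whole-cell patch clamp with 2 mM extracellular Ca2+. Currents elicited by 1 μM GSK1702934A and challenged with a range of inhibitor concentrations by perfusion. Each concentration tested on separate cells and normalized to the cell's maximum amplitude. Dose–response curve built from the data; mean ± SD.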

[4] = biological target: T2, Short transient receptor potential channel 3; experiment: Inhibition of human TRPC3 expressed in HEK293 cells assessed as inhibition of GSK170-induced current in absence of extracellular calcium by whole cell patch-clamp method; assay type: cell-based
In short: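 Whole-cell patch clamp of hTRPC3 in transfected HEK293 cells, Ca2+-free solutions, currents activated by 1 μM GSK1702934A. Inhibitor at a range of concentrations perfused with agonist. Each concentration tested on independent cells and normalized to that cell's maximum current to avoid tachyphylaxis. Dose–response fitted for IC50; mean ± SD.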

[5] = biological target: T3, Short transient receptor potential channel 3 (Mus musculus, UniProt Q9QZC1); experiment: Inhibition of mouse TRPC3 expressed in HEK293 cells assessed as inhibition of Ca2+ influx by whole cell patch-clamp method; assay type: cell-based
T3 sequence (Q9QZC1 whole entry): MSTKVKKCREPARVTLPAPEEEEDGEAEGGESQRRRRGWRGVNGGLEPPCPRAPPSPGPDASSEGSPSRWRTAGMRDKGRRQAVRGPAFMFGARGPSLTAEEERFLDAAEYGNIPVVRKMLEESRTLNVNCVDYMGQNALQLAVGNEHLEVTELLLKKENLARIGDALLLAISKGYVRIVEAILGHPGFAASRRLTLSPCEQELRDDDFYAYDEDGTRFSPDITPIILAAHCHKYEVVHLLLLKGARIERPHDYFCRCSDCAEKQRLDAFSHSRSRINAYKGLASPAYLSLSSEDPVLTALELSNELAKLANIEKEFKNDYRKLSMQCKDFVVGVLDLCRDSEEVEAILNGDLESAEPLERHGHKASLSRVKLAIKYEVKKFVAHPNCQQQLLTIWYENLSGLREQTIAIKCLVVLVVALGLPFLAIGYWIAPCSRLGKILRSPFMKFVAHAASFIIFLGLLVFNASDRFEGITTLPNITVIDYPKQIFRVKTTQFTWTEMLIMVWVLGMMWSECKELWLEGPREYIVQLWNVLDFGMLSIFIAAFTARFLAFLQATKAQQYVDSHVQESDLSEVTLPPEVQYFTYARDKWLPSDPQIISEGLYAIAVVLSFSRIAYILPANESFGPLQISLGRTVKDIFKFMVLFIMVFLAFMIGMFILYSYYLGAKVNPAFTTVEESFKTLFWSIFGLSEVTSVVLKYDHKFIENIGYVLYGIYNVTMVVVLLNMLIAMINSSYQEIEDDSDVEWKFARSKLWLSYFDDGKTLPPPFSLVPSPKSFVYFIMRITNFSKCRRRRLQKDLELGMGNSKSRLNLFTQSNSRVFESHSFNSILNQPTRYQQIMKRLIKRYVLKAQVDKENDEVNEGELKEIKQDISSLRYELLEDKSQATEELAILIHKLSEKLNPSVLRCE

[6] = Toxicity in NSG/ICR mouse assessed as body weight loss at 200 mg/kg, ip administered once daily for 5 days; assay type: organism-based; details: in vivo, 120 h, dose 200 mg/kg/day, time 5 day; in short: as §1
[7] = Toxicity in NSG/ICR mouse assessed as survival at 200 mg/kg, ip administered once daily for 5 days; assay type: organism-based; details: NSG/ICR, in vivo, dose 200 mg/kg/day, time 5 day; in short: as §1
[8] = biological target: T1, Short transient receptor potential channel 3 (Homo sapiens); experiment: Inhibition of human TRPC3 expressed in HEK293 cells assessed as inhibition of OAG-induced current at 0.001 to 10 uM by whole cell patch-clamp method; assay type: cell-based; details: dose 0.001-10 µM
In short: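 Whole-cell recordings of hTRPC3 expressed in HEK293 cells, channel activated by 1-oleoyl-2-acetyl-sn-glycerol (membrane-permeable diacylglycerol analogue) instead of GSK1702934A. Inhibitor at a range of concentrations co-perfused with agonist to build a dose–response profile.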

[9] = Metabolic stability in mouse liver microsomes assessed as half life at […] measured up to 240 mins in presence of NADPH regeneration system by LC-MS analysis; assay type: ADME, Microsome
[10] = Metabolic stability in human liver microsomes assessed as half life at […] measured up to 240 mins in presence of NADPH regeneration system by LC-MS analysis; assay type: ADME, Microsome
[11] = biological target: ORAI1/STIM1 (Homo sapiens, UniProt Q96D31+Q13586); experiment: Inhibition of STIM/Orai1 (unknown origin) expressed in HEK293 cells assessed as reduction in thapsigargin-induced Ca2+ influx at 10 uM in presence of Ca2+ by whole cell patch clamp method; assay type: cell-based; details: hek293, 10 µM
[12] = Metabolic stability in rat liver microsomes assessed as half life at […] measured up to 240 mins in presence of NADPH regeneration system by LC-MS analysis; assay type: ADME, Microsome
[13] = system: Hippocampal neurone; experiment: Neuroprotective activity in Sprague-Dawley rat primary hippocampal neurons assessed as reduction in Abeta-induced dendrites damage at 0.25 to 1 uM incubated for 16 hrs by MAP2 staining based assay; assay type: functional, tissue-based; details: dose 0.25-1 µM
In short: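 Primary hippocampal neurons from E17 rat embryos, used at 14 DIV. Treated for 16 h with naturally secreted Aβ-containing 7PA2 conditioned medium (CHO medium as control), alone or with test compound at several concentrations. Neurons then immunostained for MAP2 with DAPI, and dendritic length quantified.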

ORAI1/STIM1, sequence (Q96D31 whole entry): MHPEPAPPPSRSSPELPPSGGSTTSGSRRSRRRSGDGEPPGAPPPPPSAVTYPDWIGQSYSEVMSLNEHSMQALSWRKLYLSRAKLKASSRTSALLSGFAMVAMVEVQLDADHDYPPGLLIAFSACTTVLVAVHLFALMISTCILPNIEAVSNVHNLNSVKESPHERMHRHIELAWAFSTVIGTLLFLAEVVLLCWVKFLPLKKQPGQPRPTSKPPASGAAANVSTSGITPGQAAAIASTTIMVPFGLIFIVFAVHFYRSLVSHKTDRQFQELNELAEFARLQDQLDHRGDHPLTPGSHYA
ORAI1/STIM1, sequence (Q13586 whole entry): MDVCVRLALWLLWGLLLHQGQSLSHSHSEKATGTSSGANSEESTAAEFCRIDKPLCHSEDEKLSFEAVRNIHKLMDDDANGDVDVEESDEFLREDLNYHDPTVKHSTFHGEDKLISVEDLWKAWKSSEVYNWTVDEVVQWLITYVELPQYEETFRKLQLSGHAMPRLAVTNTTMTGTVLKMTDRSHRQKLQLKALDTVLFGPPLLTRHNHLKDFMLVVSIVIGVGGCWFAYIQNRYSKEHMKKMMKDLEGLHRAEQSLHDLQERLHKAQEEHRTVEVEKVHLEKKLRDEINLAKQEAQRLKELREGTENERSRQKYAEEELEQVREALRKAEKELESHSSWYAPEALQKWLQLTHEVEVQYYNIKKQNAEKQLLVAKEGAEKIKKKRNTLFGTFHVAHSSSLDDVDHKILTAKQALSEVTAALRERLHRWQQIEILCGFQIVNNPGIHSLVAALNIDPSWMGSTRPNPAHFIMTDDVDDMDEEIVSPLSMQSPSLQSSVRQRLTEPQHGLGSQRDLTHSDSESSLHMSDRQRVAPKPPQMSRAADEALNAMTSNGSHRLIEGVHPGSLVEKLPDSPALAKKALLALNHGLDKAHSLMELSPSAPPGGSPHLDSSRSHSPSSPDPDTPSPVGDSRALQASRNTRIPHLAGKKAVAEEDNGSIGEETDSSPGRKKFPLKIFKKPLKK

SMILES: CCNS(=O)(=O)c1cnn(-c2ccc(-n3ccc(Cl)c(Cl)c3=O)cc2)c1C(F)(F)F
- inhibition [1]: inactive

SMILES: CCNC(=O)c1cnn(-c2ccc(NC(=O)C(Cl)=C(Cl)Cl)cc2)c1C(F)(F)F
- mortality at 48 h [2]: 100%

SMILES: CCOC(=O)c1cnn(-c2ccc(NC(=O)C(Cl)=C(Cl)Cl)cc2)c1C(F)(F)F
- IC50 [3]: 470 nM
- IC50 [4]: 530 nM
- IC50 [5]: 700 nM
- Activity [6]: 15%
- survival at 120 h [7]: 80%
- inhibition [8]: Active
- half-life [9]: < 15 min
- half-life [10]: < 15 min
- inhibition (INH) [11]: Active
- half-life [12]: < 15 min
- inhibition [1]: 91%
- Activity [13]: Active

SMILES: CCNC(=O)c1cnn(-c2ccc(-n3ccc(Cl)c(F)c3=O)cc2)c1C(F)(F)F
- inhibition [1]: inactive

Other lines, results leading:

- inhibition [1]: inactive
SMILES: CCOC(=O)c1cnn(-c2ccc(-n3cc(Cl)cc(Cl)c3=O)cc2)c1C(F)(F)F

- inhibition [1]: 84%
SMILES: CCNC(=O)c1cnn(-c2ccc(-n3ccc(Cl)cc3=O)cc2)c1C(F)(F)F

- inhibition [1]: inactive
SMILES: CCOC(=O)c1cnn(-c2ccc(-n3cc(Cl)ccc3=O)cc2)c1C(F)(F)F

- inhibition [1]: inactive
SMILES: CCOC(=O)c1cnn(-c2ccc(-n3ccccc3=O)cc2)c1C(F)(F)F

- inhibition [1]: 71%
SMILES: CCOC(=O)c1cnn(-c2ccc(-n3ccc(Cl)cc3=O)cc2)c1C(F)(F)F
